Where “and” joins values, the source holds several entries; their conditions need not be identical. Identical values can stand only once. Calls of active or inactive are those of the source. No cut-off for these calls is given here.
Assays:
[1] = test system: KB/VCR; assay: Reversal of P-glycoprotein-mediated vincristine-resistance in human KB/VCR cells expressing Pgp assessed as ratio of adriamycin IC50 to adriamycin IC50 in presence of compound at 16 uM after 48 hrs by MTT assay; format: cell-based
Outline: (§1)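 Cells were exposed for 48 h to VCR or ADR alone, or to VCR or ADR combined with a fixed concentration of modulator. Verapamil (16 µM) served as the reference agent. […] RF = IC50 of drug alone / IC50 with modulator. Means ± SD of three experiments.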

[2] = test system: KB/VCR (human); conditions: 4 to 16 uM
[3] = test system: KB; assay: Potentiation of adriamycin-induced cytotoxicity against human KB cells at 16 uM after 48 hrs by MTT assay; format: functional; outline: as §1
[4] = test system: KB; assay: Potentiation of vincristine-induced cytotoxicity against human KB cells at 16 uM after 48 hrs by MTT assay; format: functional; outline: as §1
[5] = test system: KB/VCR; assay: Reversal of P-glycoprotein-mediated vincristine-resistance in human KB/VCR cells expressing Pgp assessed as ratio of vincristine IC50 to vincristine IC50 in presence of compound at 16 uM after 48 hrs by MTT assay; format: cell-based; outline: as §1
[6] = Cytotoxicity against human KB/VCR cells expressing Pgp after 48 hrs by MTT assay; format: functional, cell-based
Outline: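 KB/VCR cells were kept in 200 ng/mL VCR and moved to drug-free medium for at least one week before use. Cells were exposed to graded compound concentrations for 48 h, with DMSO-treated cells as controls. Viability was read by MTT. IC50 values are means of three experiments.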

[7] = test system: KB/VCR; assay: Reversal of P-glycoprotein-mediated vincristine-resistance in human KB/VCR cells expressing Pgp assessed as ratio of vincristine IC50 to vincristine IC50 in presence of compound at 4 uM after 48 hrs by MTT assay; format: cell-based
Outline: (§2)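 Cells were exposed for 48 h to VCR or ADR alone, or to VCR or ADR combined with a fixed concentration of modulator. RF = IC50 of drug alone / IC50 with modulator. Means ± SD of three experiments.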

[8] = test system: KB; assay: Cytotoxicity against human KB cells after 48 hrs by MTT assay; format: functional, cell-based
[9] = test system: KB/VCR; assay: Reversal of P-glycoprotein-mediated vincristine-resistance in human KB/VCR cells expressing Pgp assessed as ratio of vincristine IC50 to vincristine IC50 in presence of compound at 8 uM after 48 hrs by MTT assay; format: cell-based; outline: as §2
[10] = test system: KB/VCR; assay: Induction of apoptosis in human KB/VCR cells expressing Pgp assessed as down-regulation of Bcl-2 expression at 16 uM after 48 hrs by Western blotting; format: functional, cell-based
Outline: (§3)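 KB/VCR cells were treated for 48 h with modulator (16 µM), VCR (0.2 µM), or both. Cells were lysed in RIPA buffer containing protease and phosphatase inhibitors. Protein was separated by SDS–PAGE and transferred to PVDF. Membranes were blocked in 5% milk/TBST and probed overnight with anti-Bcl-2 or anti-Bax, then an HRP secondary. GAPDH served as loading control, with ECL detection.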

[11] = test system: KB/VCR; assay: Inhibition of P-gp-mediated rhodamine-123 efflux in human KB/VCR cells at 6 uM after 2 hrs by flow cytometry; format: cell-based
Outline: (§4)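 For efflux, cells were loaded with 5 µM Rh123 together with modulator or verapamil for 60 min at 37 °C. Cells were washed three times in Rh123-free medium and collected at 15, 30, 45, 60, 90 and 120 min after wash-out. They were resuspended in ice-cold PBS, and remaining Rh123 fluorescence was measured by flow cytometry.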

[12] = test system: KB/VCR; assay: Induction of apoptosis in human KB/VCR cells expressing Pgp assessed as up-regulation of Bax expression at 16 uM after 48 hrs by Western blotting; format: functional, cell-based; outline: as §3
[13] = test system: KB; assay: Potentiation of vincristine-induced cytotoxicity against human KB cells at 4 uM after 48 hrs by MTT assay; format: functional; outline: as §1
[14] = test system: KB; assay: Potentiation of adriamycin-induced cytotoxicity against human KB cells at 8 uM after 48 hrs by MTT assay; format: functional; outline: as §1
[15] = test system: KB/VCR; assay: Inhibition of P-gp-mediated rhodamine-123 efflux in human KB/VCR cells at 6 uM after 1 hr by flow cytometry; format: cell-based; outline: as §4
[16] = test system: KB/VCR; assay: Reversal of P-glycoprotein-mediated vincristine-resistance in human KB/VCR cells expressing Pgp assessed as ratio of adriamycin IC50 to adriamycin IC50 in presence of compound at 4 uM after 48 hrs by MTT assay; format: cell-based; outline: as §1
[17] = test system: KB; assay: Potentiation of vincristine-induced cytotoxicity against human KB cells at 8 uM after 48 hrs by MTT assay; format: functional; outline: as §1
[18] = test system: KB/VCR; assay: Induction of apoptosis in human KB/VCR cells expressing Pgp assessed as morphological changes using DAPI staining at 16 uM after 48 hrs by fluorescence microscopic analysis; format: functional, cell-based
Outline: (§5)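 KB/VCR cells were treated for 48 h with modulator (16 µM), VCR (0.2 µM), or both. Cells were fixed in 4% paraformaldehyde for 10 min, permeabilized with 0.1% Triton X-100, and stained with DAPI (1:2000) for 10 min. Condensed or fragmented nuclei were scored by fluorescence microscopy.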

[19] = test system: KB/VCR; assay: Reversal of P-gp-mediated multidrug-resistance in human KB/VCR cells assessed as increase in intracellular rhodamine-123 accumulation after 1 hr by flow cytometry relative to control; format: cell-based
Outline: (§6)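 Cells were pretreated with modulator at 4, 8 or 16 µM, or DMSO, for 1 h. Rh123 (5 µM) was then added for a further 1 h at 37 °C in the dark. Cells were washed and resuspended in ice-cold PBS. Rh123 fluorescence was read by flow cytometry using 488 nm excitation and a 530 nm band-pass filter. Means ± SD of three independent experiments, compared with DMSO-treated cells.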

[20] = test system: KB; assay: Induction of rhodamine-123 accumulation in human KB cells at […] after 1 hr by flow cytometry; format: functional, cell-based; outline: as §6
[21] = test system: KB/VCR; assay: Reversal of P-glycoprotein-mediated vincristine-resistance in human KB/VCR cells expressing Pgp assessed as ratio of adriamycin IC50 to adriamycin IC50 in presence of compound at 8 uM after 48 hrs by MTT assay; format: cell-based; outline: as §1
[22] = test system: KB; assay: Potentiation of adriamycin-induced cytotoxicity against human KB cells at 4 uM after 48 hrs by MTT assay; format: functional; outline: as §1
[23] = test system: KB/VCR; assay: Reversal of P-glycoprotein-mediated vincristine-resistance in human KB/VCR cells expressing Pgp assessed as ratio of vincristine IC50 to vincristine IC50 in presence of compound at 4 uM after 48 hrs by MTT assay
[24] = test system: KB/VCR; assay: Reversal of P-gp-mediated multidrug-resistance in human KB/VCR cells assessed as increase in intracellular adriamycin accumulation at 8 uM after 1 hr by flow cytometry relative to control; format: cell-based
Outline: (§7)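 Cells were incubated with ADR at 3 µg/mL, alone or with modulator at 4, 8 or 16 µM, for 1 h at 37 °C. The reaction was stopped in an ice-water bath, and cells were washed twice with ice-cold PBS. Intracellular ADR fluorescence was measured by flow cytometry as mean intensity and expressed relative to DMSO-treated control cells.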

[25] = test system: KB/VCR; assay: Reversal of P-gp-mediated multidrug-resistance in human KB/VCR cells assessed as increase in intracellular adriamycin accumulation at 16 uM after 1 hr by flow cytometry relative to control; format: cell-based; outline: as §7
[26] = test system: KB; assay: Induction of adriamycin accumulation in human KB cells at […] after 1 hr by flow cytometry; format: functional, cell-based; outline: as §7
[27] = test system: KB/VCR; assay: Reversal of P-gp-mediated multidrug-resistance in human KB/VCR cells assessed as increase in intracellular adriamycin accumulation at 4 uM after 1 hr by flow cytometry relative to control; format: cell-based; outline: as §7
[28] = test system: KB/VCR; assay: Induction of apoptosis in human KB/VCR cells expressing Pgp assessed as down-regulation of Bcl-2 expression at 0.2 uM after 48 hrs by Western blotting; format: functional, cell-based; outline: as §3
[29] = test system: KB/VCR; assay: Induction of apoptosis in human KB/VCR cells expressing Pgp assessed as up-regulation of Bax expression at 0.2 uM after 48 hrs by Western blotting; format: functional, cell-based; outline: as §3
[30] = test system: KB/VCR; assay: Induction of apoptosis in human KB/VCR cells expressing Pgp assessed as morphological changes using DAPI staining at 0.2 uM after 48 hrs by fluorescence microscopic analysis; format: functional, cell-based; outline: as §5

| Structure (SMILES) | fold change (FC) [1] | fold change (FC) [3] | fold change (FC) [4] | fold change (FC) [5] | IC50 ([6]; Homo sapiens, KB/VCR, 48 h) | fold change (FC) [7] | IC50 [8] | fold change (FC) [9] | further results |
| --- | --- | --- | --- | --- | --- | --- | --- | --- | --- |
| COc1ccc(CCN(C)CCCC(C#N)(c2ccc(OC)c(OC)c2)C(C)C)cc1OC (stereo unspecified) | 5.32 | 1.06 | 1.29 | 8.85 |  |  |  |  | inhibition [2]: inactive |
| Oc1ccc2cc1Oc1ccc(cc1)/C=C/c1cccc(O)c1Oc1cccc(c1)CC2 [DEHYDROMARCHANTIN C] |  |  |  | 5.95 | 86.9 µM | 2.16 | 84 µM | 3.51 |  |
| COc1ccc2cc1Oc1ccc(cc1)CCc1cccc(OC)c1Oc1cccc(c1)CC2 [DIMETHYL ETHER MARCHANTIAN C] | 6.06 | 0.91 | 1.54 | 7.53 | 95.4 µM | 4.78 | 94.9 µM | 2.57 and 6.76 | Activity [10]: inactive; inhibition [11]: inactive; Activity [12]: inactive; fold change (FC) [13]: 1.17; fold change (FC) [14]: 1.15; inhibition [15]: Active; fold change (FC) [16]: 3.96; fold change (FC) [17]: 1.33; Activity [18]: inactive; Activity [19]: Dose-dependent effect; Activity [20]: inactive; fold change (FC) [21]: 4.2; fold change (FC) [22]: 1.02 |
| COc1ccc2cc1Oc1ccc(cc1)/C=C/c1cccc(OC)c1Oc1cccc(c1)CC2 [DIMETHYLETHER DEHYDROMARCHANTIN C] |  |  |  | 3.1 |  |  | 93.5 µM |  | fold change (FC) [23]: 2.47 |
| COc1cccc2c1C(=O)c1c(O)c3c(c(O)c1C2=O)C[C@@](O)(C(=O)CO)C[C@@H]3O[C@H]1C[C@H](N)[C@H](O)[C@H](C)O1.Cl [DOXORUBICIN HYDROCHLORIDE] |  |  |  |  | 49.7 µg/mL |  | 1.66 µg/mL |  | fold change (FC) [24]: 2.8; fold change (FC) [25]: 5.7; Activity [26]: inactive; fold change (FC) [27]: 2.1 |
| CC[C@]1(O)C[C@H]2CN(CCc3c([nH]c4ccccc34)[C@@](C(=O)OC)(c3cc4c(cc3OC)N(C=O)[C@H]3[C@@](O)(C(=O)OC)[C@H](OC(C)=O)[C@]5(CC)C=CCN6CC[C@]43[C@@H]65)C2)C1 [VINCRISTINE] |  |  |  |  | 1.48 µM |  | 0.00607 µM |  | IC50 ([6]; kb/vcr): 1.49 µM; Activity [28]: inactive; Activity [29]: inactive; Activity [30]: inactive |
